# Measured values taken from paper PMC10739243 (ACS Bio & Med Chem Au, 2023).
# Residues, ends and D or L forms follow the SMILES beside them.
# What was measured:
# ctDNA = assay: Hoechst; format: binding; conditions: Hoechst-bound ctDNA titrated with peptide, fluorescence at 460 nm
# [1] = Polyplex stability against NaCl, agarose gel retardation; format: physicochemical; conditions: pDNA condensed with 25 μM peptide, NaCl treatment
# [2] = tested on: plasmid DNA (pDNA, 4.7 kb); format: binding
# L929 cells [3] = assay: Cellular uptake mechanism by FACS; format: cell-based
# L929 cells [4] = assay: Cellular uptake of CF-labeled peptides by FACS; format: cell-based; conditions: 10 μM CF-labeled peptide, 6 h incubation
# Outline: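 L929 cells grown in DMEM with 10% FBS and 1% penicillin-streptomycin, seeded at 50×10^4 cells/well, and cultured 24 h. Treated 6 h with 10 μM carboxyfluorescein-labelled peptide. Washed with PBS (10 mM, pH 7.4), detached with 0.25% trypsin, pellet washed three times with PBS, then analysed by flow cytometry.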
# pDNA = assay: DLS and ζ-potential of peptide/pDNA polyplex; format: physicochemical
# Outline: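 Plasmid was pEGFP-C2 (4.7 kb), isolated from E. coli DH5α, with purity checked by A260/A280. It was mixed with peptide (0–25 μM) in Tris-HCl (10 mM, pH 7.4). Hydrodynamic size was measured by dynamic light scattering in a 1 cm quartz cuvette, alongside ζ-potential.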
smiles,measurement,setting,value
C[C@H](N)C(=O)N[C@@H](C)C(=O)N[C@@H](CCCCN)C(=O)N[C@@H](CCCCN)C(=O)N[C@@H](C)C(=O)N[C@@H](C)C(=O)N[C@@H](C)C(=O)N[C@@H](CCCCN)C(=O)N[C@@H](CCCCN)C(=O)N[C@@H](C)C(=O)N[C@@H](C)C(=O)N[C@@H](C)C(=O)N[C@@H](CCCCN)C(=O)N[C@@H](CCCCN)C(=O)N[C@@H](C)C(=O)N[C@@H](C)C(=O)N[C@@H](C)C(=O)N[C@@H](CCCCN)C(=O)N[C@@H](CCCCN)C(=O)N[C@@H](C)C(N)=O [Ku-A4] (H-AAKKAAAKKAAAKKAAAKKA-NH2; N-terminus assumed),peptide concentration for complete Hoechst displacement,ctDNA,10 µM
same,NaCl concentration at which polyplex starts disassembling,[1],250 mM
same,peptide concentration for complete condensation of DNA (gel),[2],3 µM
same,inhibition of cellular uptake by macropinocytosis inhibitor amiloride,L929 cells [3],48%
same,reduction of peptide uptake by energy depletion with NaN3,L929 cells [3]; 0.1% NaN3 pre-incubated 1 h before peptide,38%
same,cellular uptake at 4 °C (reduced to),L929 cells [3]; 1 h pre-incubation at 4 °C then peptide 6 h at 4 °C,18%
same,"cell penetration efficacy (cellular uptake, FACS)",L929 cells [4],superior cell penetration ability
same,size of polyplex at higher peptide concentrations,"pDNA; DLS, pDNA in Tris-HCl 10 mM pH 7.4, higher peptide concentrations (up to 25 μM)",140 nm
same,ζ-potential of polyplex at 25 μM peptide,"pDNA; DNA 200 ng/mL, 25 μM peptide",+16.4 mV
